ChEMBL document CHEMBL1130297, “Synthesis of 5,6-dihydro-4-hydroxy-2-pyrones as HIV-1 protease inhibitors: the profound effect of polarity on antiviral activity” (J Med Chem, 1997)

What was measured:
[1] = target: Human immunodeficiency virus type 1 protease (Human immunodeficiency virus 1, UniProt Q72874); assay: In vitro inhibition activity against HIV-1 protease.
Method in brief: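 HIV-1 protease inhibition read by HPLC assay at pH 6.2, modified from an earlier method. Buffer: 1.0 mM dithiothreitol, 80 mM MES, 160 mM NaCl, 1.0 mM EDTA, 0.1% polyethylene glycol (MW 8000). Final protease concentration 1.5 nM. IC50 values reported.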

CCRF-CEM = assay: Antiviral activity in HIV infected CEM cells.; assay type: functional, cell-based; conditions: Homo sapiens
Method in brief: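 Cytopathic-effect protection assay in HIV-infected CEM cells by a standard protocol. EC50 taken as the concentration at which 50% of cells are protected from cytopathic effects.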

[2] = Cytotoxicity in CEM cells in the absence of virus; assay type: cell-based; conditions: human, CEM (CCRF-CEM) cells; read-out: TC50 (the source's name)
Method in brief: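 Toxicity read in uninfected CEM cells (no virus present), run alongside the cellular antiviral protocol. Reported as TC50.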

IC50 [1] [µM]	EC50 (CCRF-CEM) [µM]	SMILES	CC50 [2] [µM]
0.012	9.4	Cc1ccc(C(C)(C)C)c(SC2=C(O)OC(CCc3ccccc3)(c3ccc(OCCO)cc3)CC2=O)c1 (stereo not drawn)	23
0.0017	4.7	Cc1cc(SC2=C(O)OC(CCc3ccc(O)cc3)(c3ccccc3)CC2=O)c(C(C)(C)C)cc1CO (stereo not drawn)	> 100
0.0032	1.4	Cc1cc(SC2=C(O)OC(CCc3ccc(N)cc3)(C3CCCCC3)CC2=O)c(C(C)(C)C)cc1CO (stereo not drawn)	80
0.011	> 69	Cc1ccc(C(C)(C)C)c(SC2=C(O)OC(CCc3ccc(O)cc3)(c3ccccc3)CC2=O)c1 (stereo not drawn)	69
–	2	COc1ccc(C2(CCc3ccc(O)cc3)CC(=O)C(Sc3cc(C)c(CO)cc3C(C)(C)C)=C(O)O2)cc1 (stereo not drawn)	> 100
0.12	> 21	Cc1cc(SC2=C(O)OC(CCc3ccc(O)cc3)(c3ccc(O)cc3)CC2=O)c(C(C)(C)C)cc1CO (stereo not drawn)	21
0.0045	> 18	COCc1cc(C(C)(C)C)c(SC2=C(O)OC(CCc3ccccc3)(c3ccc(OCCO)cc3)CC2=O)cc1C (stereo not drawn)	18
0.0043	2.5	Cc1cc(SC2=C(O)OC(C)(CCc3ccc(O)cc3)CC2=O)c(C(C)(C)C)cc1CO (stereo not drawn)	> 100
0.004	3.1	Cc1cc(SC2=C(O)OC(CCc3cccc(N)c3)(c3ccccc3)CC2=O)c(C(C)(C)C)cc1CO (stereo not drawn)	23
0.0037	4.2	Cc1cc(SC2=C(O)OC(CCc3ccccc3)(c3ccc(OCCO)cc3)CC2=O)c(C(C)(C)C)cc1O (stereo not drawn)	27
0.024	> 54	Cc1ccc(C(C)(C)C)c(SC2=C(O)OC(CCc3ccc(N)cc3)(c3ccccc3)CC2=O)c1 (stereo not drawn)	54
0.0025	6.1	Cc1cc(SC2=C(O)OC(CCc3cccc(O)c3)(c3ccccc3)CC2=O)c(C(C)(C)C)cc1CO (stereo not drawn)	> 100
0.0031	3.7	Cc1cc(SC2=C(O)OC(CCc3ccc(N)cc3)(c3ccccc3)CC2=O)c(C(C)(C)C)cc1CO (stereo not drawn)	94
0.0036	0.6	Cc1cc(SC2=C(O)OC(CCc3ccc(O)cc3)(C(C)C)CC2=O)c(C(C)(C)C)cc1CO (stereo not drawn)	> 100
0.04	> 23	Cc1ccc(C(C)(C)C)c(SC2=C(O)OC(CCc3ccccc3)(c3ccc(O)cc3)CC2=O)c1 (stereo not drawn)	23
0.0066	2.5	Cc1cc(SC2=C(O)OC(CCc3ccccc3)(c3ccccc3)CC2=O)c(C(C)(C)C)cc1CO (stereo not drawn)	66
0.015	> 33	COc1cc(C(C)(C)C)c(SC2=C(O)OC(CCc3ccccc3)(c3ccccc3)CC2=O)cc1C (stereo not drawn)	33
0.032	> 67	Cc1ccc(C(C)(C)C)c(SC2=C(O)OC(CCc3ccccc3)(c3ccc(N)cc3)CC2=O)c1 (stereo not drawn)	67
0.0041	0.5	Cc1cc(SC2=C(O)OC(CCc3ccc(O)cc3)(C3CCCCC3)CC2=O)c(C(C)(C)C)cc1CO (stereo not drawn)	75
0.0064	1.8	Cc1cc(SC2=C(O)OC(CCc3ccccc3)(c3ccc(OCCO)cc3)CC2=O)c(C(C)(C)C)cc1OCCO (stereo not drawn)	25
0.0068	> 20	Cc1cc(SC2=C(O)OC(CCc3ccccc3)(c3ccccc3)CC2=O)c(C(C)(C)C)cc1OCCO (stereo not drawn)	20
0.0014	4.2	Cc1cc(SC2=C(O)OC(CCc3ccccc3)(c3ccc(OCCO)cc3)CC2=O)c(C(C)(C)C)cc1CO (stereo not drawn)	67
0.033	> 23	Cc1cc(SC2=C(O)OC(CCc3ccccc3)(c3ccccc3)CC2=O)c(C(C)(C)C)cc1O (stereo not drawn)	23
–	> 55	Cc1ccc(C(C)(C)C)c(SC2=C(O)OC(CCc3ccccc3)(c3ccccc3)CC2=O)c1 (stereo not drawn)	55
0.0027	0.5	Cc1cc(SC2=C(O)OC(CCc3ccc(N)cc3)(C(C)C)CC2=O)c(C(C)(C)C)cc1CO (stereo not drawn)	> 100
